Data set [1] deals with SW-620. Nature of the data set: Antiproliferative activity against human SW620 cells after 24 hrs by MTT assay. The settings on record: SW-620, 24 h. It is filed as functional, cell-based. The method in brief: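 MTT viability: cells seeded at 1×10^4 per well in DMEM with 10% FBS, left to adhere overnight, then serum-starved 4 h. Compounds were given at a range of doses, with 0.1% DMSO vehicle as control. EC50 was taken from dose-response curves spanning 100nM-50µM. Data are mean ± SEM from at least three independent experiments.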
(Tetrazolium assays rely on reduction of a dye to a coloured formazan, in cell work by metabolically active cells.)

In data set [2] the test system is MCF7. Nature of the data set: Antiproliferative activity against human ER-negative MCF7 cells after 72 hrs by MTT assay. It is filed as functional, cell-based. The settings on record: MCF7, 72 h.
A short description of data set [3]: Safety index, ratio of IC50 for human MCF10A cells to EC50 for human DLD1 cells. The settings on record: MCF10A cells versus DLD1 cells, read-out: Ratio IC50/EC50. It is filed as toxicity, cell-based, MCF-10A. The method in brief: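 Safety index is the IC50 in the normal cells divided by the EC50 in the cancer cells. Both values come from MTT assays: cells in DMEM with 10% FBS, serum-starved 4 h, then exposed to compound across a 100nM-50µM dose range with 0.1% DMSO as vehicle control.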

Data set [4] has as its system MCF7. Nature of the data set: Antiproliferative activity against human […] cells assessed as growth recovery treated up to 5 uM for 24 hrs followed by maintained in drug free medium for 72 hrs by MTT assay. It is filed as functional.
For data set [5], the system named is MCF7. Nature of the data set: Cell cycle arrest in human […] MCF7 cells assessed as accumulation at S phase at 2.5 uM by propidium iodide staining by FACS analysis (reference value: 24.76%). It is filed as functional. Background: A flow cytometer gives signals particle by particle.
Data set [6] relates to MCF7. Nature of the data set: Cell cycle arrest in human […] cells assessed as accumulation at G2 phase at 5 uM by propidium iodide staining by FACS analysis (reference value: 10.96%). It is filed as functional.
Data set [7] concerns Mast/stem cell growth factor receptor Kit (Homo sapiens), P10721 [D816A]. Nature of the data set: Inhibition of cKit D816A mutant (unknown origin) at 10 uM. The method in brief:
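Cell-free kinase profiling was run as a standard 33P-ATP-based in vitro kinase assay.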

Data set [8] has as its target Phosphodiesterase 4 (Homo sapiens) (UniProt P27815+Q08499+Q07343+Q08493). Nature of the data set: Inhibition of PDE4 CAT (unknown origin) activity at 1 to 10 uM. It is filed as protein assay. The method in brief:
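Recombinant PDE isoform activity was read by fluorescence polarization. A binding reagent complexes with the nucleotide monophosphate that the phosphodiesterase generates from cAMP/cGMP, and this raises the polarization of the labelled substrate. Reference standards were PDE1A3 10µM IBMX, PDE2A3 1nM BAY 60-7550, PDE3CAT 1µM cilostazol, PDE4CAT rolipram, PDE5CAT 0.1µM sildenafil, PDE7A […], PDE8A1 10µM BRL-50481, PDE9A1 1µM SB 36216 and PDE11A1 dipyridamole.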

Data set [9] concerns the target cAMP and cAMP-inhibited cGMP 3',5'-cyclic phosphodiesterase 10A (Homo sapiens) (UniProt Q9Y233). Nature of the data set: Inhibition of PDE10A1 (unknown origin) activity at 1 to 10 uM.
Data set [10] relates to MDA-MB-231. Nature of the data set: Cytotoxicity against human MDA-MB-231 cells assessed as cell viability at 5 uM by MTT assay in presence of 100 ng/ml cholera toxin for 16 hrs. It is filed as functional, cell-based.
Data set [11] addresses Epidermal growth factor receptor (Homo sapiens) (UniProt P00533). Nature of the data set: Inhibition of EGF-induced EGFR phosphorylation at Tyr1068 in human MDA-MB-231 cells at 0.5 uM by ELISA. It is filed as cell-based. The method in brief:
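MDA-MB-231 cells pretreated 1 h in serum-free medium, then EGF-stimulated for 15 min and lysed. Equal lysate protein (Bradford) assayed by ELISA kits for p-EGFR (Tyr1068, Tyr845, Tyr1173) and p-HER2. Absorbance read at 450 nm, normalized to total EGFR or HER2.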

The subject of data set [12] is MDA-MB-231. Nature of the data set: Cytotoxicity against human […] cells assessed as cell viability at 5 uM by MTT assay in presence of z-IETD-FMK caspase-8 inhibitor. It is filed as functional, cell-based. The method in brief: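 Cells seeded 1×10^4/well in DMEM with 10% FBS, adhered overnight, serum-starved 4 h; pre-incubated 2 h with Z-IETD-FMK or Z-LEHD-FMK (10µM each), then 5μM compound for a further 24 h; viability by MTT.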

The test system of data set [13] is MDA-MB-231. Nature of the data set: Induction of apoptosis in human […] MDA-MB-231 cells assessed as increase in Bax to Bcl2 ratio at 5 uM after 24 hrs by immunoblotting analysis. It is filed as functional, cell-based. For orientation: A western blot detects proteins with antibodies after separation by electrophoresis.
For data set [14], the system named is MDA-MB-231. Nature of the data set: Inhibition of VEGF-A expression in human MDA-MB-231 cells at 1 uM after 24 hrs by qPCR analysis. It is filed as functional, cell-based. The method in brief: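 Gene expression was measured by qPCR in MDA-MB-231 breast cancer cells treated with 1µM compound. GAPDH served as the housekeeping internal control.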
For data set [15], the target named is Epidermal growth factor receptor (Homo sapiens) (UniProt P00533). Nature of the data set: Inhibition of EGF-induced EGFR phosphorylation at Tyr1045 in human MCF7 cells at 1 uM by ELISA. It is filed as cell-based.
Sequence of Epidermal growth factor receptor (Homo sapiens) (P00533 whole entry): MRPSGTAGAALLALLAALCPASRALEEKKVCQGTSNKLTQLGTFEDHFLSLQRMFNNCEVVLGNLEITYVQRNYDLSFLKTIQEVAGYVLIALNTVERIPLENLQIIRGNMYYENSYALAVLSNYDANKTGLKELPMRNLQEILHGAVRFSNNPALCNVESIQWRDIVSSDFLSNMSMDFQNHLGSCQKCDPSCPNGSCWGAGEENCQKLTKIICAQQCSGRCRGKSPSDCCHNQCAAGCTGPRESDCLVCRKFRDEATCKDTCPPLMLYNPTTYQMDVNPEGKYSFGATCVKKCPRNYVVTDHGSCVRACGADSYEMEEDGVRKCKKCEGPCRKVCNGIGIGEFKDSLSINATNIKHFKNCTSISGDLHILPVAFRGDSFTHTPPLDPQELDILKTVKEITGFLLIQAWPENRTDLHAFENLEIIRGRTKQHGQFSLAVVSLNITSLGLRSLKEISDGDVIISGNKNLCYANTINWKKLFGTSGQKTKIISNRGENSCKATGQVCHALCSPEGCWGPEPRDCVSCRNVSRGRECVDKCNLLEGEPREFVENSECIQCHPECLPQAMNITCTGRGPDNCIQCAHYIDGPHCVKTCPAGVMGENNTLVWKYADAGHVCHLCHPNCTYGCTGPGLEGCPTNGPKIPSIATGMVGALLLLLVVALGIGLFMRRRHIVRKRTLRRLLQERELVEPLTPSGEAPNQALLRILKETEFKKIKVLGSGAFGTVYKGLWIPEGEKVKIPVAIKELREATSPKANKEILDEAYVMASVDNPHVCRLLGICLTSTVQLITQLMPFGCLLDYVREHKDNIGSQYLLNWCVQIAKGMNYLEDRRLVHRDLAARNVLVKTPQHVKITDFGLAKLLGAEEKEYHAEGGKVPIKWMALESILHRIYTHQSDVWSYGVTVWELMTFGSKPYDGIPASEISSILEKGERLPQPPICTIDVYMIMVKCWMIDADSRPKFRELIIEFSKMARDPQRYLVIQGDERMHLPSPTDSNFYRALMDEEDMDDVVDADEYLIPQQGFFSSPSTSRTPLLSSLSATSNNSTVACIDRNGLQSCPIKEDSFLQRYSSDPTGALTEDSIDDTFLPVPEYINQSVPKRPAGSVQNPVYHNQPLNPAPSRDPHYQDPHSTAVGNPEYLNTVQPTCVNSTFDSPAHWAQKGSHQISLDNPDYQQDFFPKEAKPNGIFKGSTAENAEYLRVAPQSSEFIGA
The target in data set [16] is T1, Signal transducer and activator of transcription 1-alpha/beta (Homo sapiens) (UniProt P42224).
T1 sequence (whole entry): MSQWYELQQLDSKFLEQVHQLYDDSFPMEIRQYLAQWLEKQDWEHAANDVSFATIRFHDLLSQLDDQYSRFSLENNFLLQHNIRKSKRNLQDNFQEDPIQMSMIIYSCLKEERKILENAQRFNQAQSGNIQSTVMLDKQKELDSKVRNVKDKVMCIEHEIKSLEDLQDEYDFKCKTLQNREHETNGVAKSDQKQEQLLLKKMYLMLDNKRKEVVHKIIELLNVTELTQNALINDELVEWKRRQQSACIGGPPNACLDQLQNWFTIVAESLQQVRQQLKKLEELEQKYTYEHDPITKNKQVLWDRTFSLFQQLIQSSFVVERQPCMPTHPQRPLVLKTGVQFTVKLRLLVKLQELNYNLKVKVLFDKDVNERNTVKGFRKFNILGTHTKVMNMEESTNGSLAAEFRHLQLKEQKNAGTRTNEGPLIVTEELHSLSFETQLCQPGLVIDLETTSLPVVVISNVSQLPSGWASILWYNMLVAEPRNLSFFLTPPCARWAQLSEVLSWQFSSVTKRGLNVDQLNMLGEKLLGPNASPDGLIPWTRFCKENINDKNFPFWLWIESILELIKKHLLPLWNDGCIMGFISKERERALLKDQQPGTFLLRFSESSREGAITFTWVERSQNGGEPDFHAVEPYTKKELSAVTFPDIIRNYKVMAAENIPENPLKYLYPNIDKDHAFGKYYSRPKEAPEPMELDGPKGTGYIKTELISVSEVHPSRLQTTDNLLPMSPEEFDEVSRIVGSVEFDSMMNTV
Nature of the data set: Inhibition of EGF-induced STAT1 phosphorylation in human MCF7 cells at 1 uM by ELISA. It is filed as cell-based.

Data set [17] concerns MDA-MB-231. Nature of the data set: Inhibition of EGF-induced cell migration in human MDA-MB-231 cells assessed as decrease in number of cells toward free space at 1 uM after 24 hrs by wound healing assay. It is filed as functional, cell-based. The method in brief: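 Confluent MDA-MB-231 monolayers scratch-wounded, washed and treated at 1μM in serum-free medium ± EGF (100ng/ml) for 24 h. Wound closure measured as distances in six random fields at 10×.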

The record followed here is ChEMBL document CHEMBL3352791, “Thioaryl naphthylmethanone oxime ether analogs as novel anticancer agents” (J Med Chem, 2014).

Molecules are shown by their SMILES. pEC50: −log10 of the molar value. Active and inactive are the calls of the source. The calls are words filed in the database; no cut-off is given here.

Sequence of Mast/stem cell growth factor receptor Kit (Homo sapiens), P10721 [D816A] (P10721 whole entry D816A): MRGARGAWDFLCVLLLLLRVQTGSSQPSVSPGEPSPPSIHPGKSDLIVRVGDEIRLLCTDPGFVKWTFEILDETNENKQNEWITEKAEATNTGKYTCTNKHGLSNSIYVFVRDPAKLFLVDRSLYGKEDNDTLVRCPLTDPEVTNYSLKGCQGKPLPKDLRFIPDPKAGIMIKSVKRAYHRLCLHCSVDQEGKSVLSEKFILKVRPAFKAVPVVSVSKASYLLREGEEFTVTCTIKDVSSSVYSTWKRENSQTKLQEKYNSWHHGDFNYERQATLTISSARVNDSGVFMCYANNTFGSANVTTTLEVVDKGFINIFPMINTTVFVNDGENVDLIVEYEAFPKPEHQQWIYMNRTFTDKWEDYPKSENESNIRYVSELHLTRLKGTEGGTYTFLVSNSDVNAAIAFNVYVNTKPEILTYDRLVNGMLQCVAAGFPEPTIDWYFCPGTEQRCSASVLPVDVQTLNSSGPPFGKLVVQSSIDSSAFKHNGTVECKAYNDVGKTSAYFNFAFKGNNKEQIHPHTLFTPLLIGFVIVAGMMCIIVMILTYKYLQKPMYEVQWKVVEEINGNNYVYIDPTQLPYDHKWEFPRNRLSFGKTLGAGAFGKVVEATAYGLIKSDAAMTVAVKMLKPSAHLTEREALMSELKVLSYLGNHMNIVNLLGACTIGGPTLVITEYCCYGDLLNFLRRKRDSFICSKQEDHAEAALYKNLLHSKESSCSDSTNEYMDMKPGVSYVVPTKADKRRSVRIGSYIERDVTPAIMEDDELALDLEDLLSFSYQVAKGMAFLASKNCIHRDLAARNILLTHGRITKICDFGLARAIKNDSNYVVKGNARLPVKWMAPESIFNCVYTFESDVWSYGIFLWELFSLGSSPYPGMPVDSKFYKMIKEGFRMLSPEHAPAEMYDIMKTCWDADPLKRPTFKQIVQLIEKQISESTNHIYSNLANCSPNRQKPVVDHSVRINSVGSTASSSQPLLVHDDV
Sequence of cAMP and cAMP-inhibited cGMP 3',5'-cyclic phosphodiesterase 10A (Homo sapiens) (Q9Y233 whole entry): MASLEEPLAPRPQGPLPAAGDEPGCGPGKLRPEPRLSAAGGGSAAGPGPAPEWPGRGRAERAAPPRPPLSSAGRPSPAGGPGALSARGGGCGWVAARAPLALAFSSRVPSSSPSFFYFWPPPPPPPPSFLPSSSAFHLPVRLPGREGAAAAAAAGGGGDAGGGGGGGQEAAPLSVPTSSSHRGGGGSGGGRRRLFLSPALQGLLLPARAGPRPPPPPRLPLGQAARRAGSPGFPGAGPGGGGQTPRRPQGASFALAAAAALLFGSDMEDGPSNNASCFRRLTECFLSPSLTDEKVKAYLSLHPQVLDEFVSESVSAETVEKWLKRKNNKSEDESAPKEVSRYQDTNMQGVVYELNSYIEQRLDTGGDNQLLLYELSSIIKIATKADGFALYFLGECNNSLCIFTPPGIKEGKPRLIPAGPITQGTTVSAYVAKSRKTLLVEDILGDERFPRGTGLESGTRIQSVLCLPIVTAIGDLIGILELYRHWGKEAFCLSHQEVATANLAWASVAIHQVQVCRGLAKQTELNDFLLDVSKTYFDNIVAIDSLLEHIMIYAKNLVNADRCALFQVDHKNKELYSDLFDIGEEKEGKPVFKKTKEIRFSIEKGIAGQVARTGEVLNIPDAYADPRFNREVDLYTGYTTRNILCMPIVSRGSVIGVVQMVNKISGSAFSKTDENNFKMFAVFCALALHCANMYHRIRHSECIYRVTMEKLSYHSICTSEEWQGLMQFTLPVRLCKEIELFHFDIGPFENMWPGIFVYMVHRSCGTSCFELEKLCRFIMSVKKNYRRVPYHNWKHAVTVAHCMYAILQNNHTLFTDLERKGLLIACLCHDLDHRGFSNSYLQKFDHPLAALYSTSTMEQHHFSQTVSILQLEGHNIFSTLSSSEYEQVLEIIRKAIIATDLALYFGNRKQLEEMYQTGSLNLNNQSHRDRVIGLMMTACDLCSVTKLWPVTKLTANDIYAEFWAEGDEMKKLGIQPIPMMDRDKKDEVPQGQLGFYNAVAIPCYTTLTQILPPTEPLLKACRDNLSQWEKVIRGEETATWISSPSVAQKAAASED

One may read the pEC50 as −log10 of the EC50, conventionally taken in molar units. A higher pEC50 goes with a low EC50. As for `CCN(CC)CCO/N=C(\c1ccc(SC)cc1)c1cccc2ccccc12.O=C(O)C(=O)O`, the results for the pEC50 in data set [1] and in [2] were 5.06 and 5.52, respectively. Besides, the selectivity ratio in data set [3] stood at 1.2. Also, the Activity in [4] worked out at 50%; in data set [5] it was 16.82%; in [6], 11.48%.

`CCN(CC)CCO/N=C(\c1ccc(SC)cc1)c1cccc2ccccc12`: the inhibition result in [7], in data set [8], in data set [9] and in data set [16] was “inactive” each time. The inhibition result in data set [10], in [11], in data set [14], in data set [15] and in [17] was “Active” throughout. Further, the outcome in data set [12] was inactive. Further, the result in data set [13] was Active.
